This is a sample that favours compounds with a hit; in the whole collection about 1.8% have one here.
NPY Y1 blocker – antagonists of human neuropeptide Y receptor Y1. P25929. HEK293-CNG Y1 cells, membrane potential fluorescence; NPY at EC95, then isoproterenol. 200,000 compounds, 1% hits. inhibition, % at 3.6 µM;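 active = inhibition above the campaign mean inhibition of all tested compounds plus 3 SD, cut at about 20% in these data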;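 also: 0% = DMSO wells given NPY plus isoproterenol and 100% = isoproterenol alone without NPY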
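material = HEK293 cells with Y1 receptor plus CNG channel | also added = NPY 25 nM then isoproterenol 1 µM plus Ro 20-1724 25 µM | schedule = dye 3 h, compound 60 min room temperature, stimulation 45 min | measured by = membrane potential fluorescence | benchmarks = high control isoproterenol alone, low control NPY with isoproterenol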
NPY-Y2 antag – blocks the human neuropeptide Y Y2 receptor | P49146 | NPY-Y2 expressing cells, antagonist mode | inhibition, % at 2.7 µM | 140,000 compounds, 0.99% hits; in the data active = inhibition above about 17%;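 also: 0% = vehicle with agonist challenge and 100% = reference antagonist with challenge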
Target sequence (P49146 whole entry, looked up): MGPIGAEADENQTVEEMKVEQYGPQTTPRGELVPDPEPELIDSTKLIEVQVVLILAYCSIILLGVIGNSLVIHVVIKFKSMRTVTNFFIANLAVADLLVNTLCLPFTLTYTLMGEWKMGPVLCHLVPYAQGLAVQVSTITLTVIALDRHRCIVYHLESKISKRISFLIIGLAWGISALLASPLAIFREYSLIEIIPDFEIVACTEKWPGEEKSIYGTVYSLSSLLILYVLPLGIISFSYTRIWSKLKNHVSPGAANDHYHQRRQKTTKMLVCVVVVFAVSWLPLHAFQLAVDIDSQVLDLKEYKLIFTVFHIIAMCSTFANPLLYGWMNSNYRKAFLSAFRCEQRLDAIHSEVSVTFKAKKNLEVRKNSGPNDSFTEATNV
NPY-Y1 PAM-ag – human NPY-Y1 potentiation or agonism, primary screen. P25929. NPY-Y1 expressing cells, potentiator/agonist activation. activation, % at 3.6 µM. 220,000 compounds, 0.37% hits. AID 1304; in the data active = activation above about 33%, passing the limit was not always enough;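 also: cells stimulated with NPY at EC10 then isoproterenol at EC100; 0% = low agonist plus stimulus and 100% = saturating agonist plus stimulus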
NPY2 pot ag – human NPY-Y2 potentiation or agonism, primary screen; P49146; cells expressing NPY-Y2, potentiator/agonist read-out; activation, % at 3.6 µM; 220,000 compounds, 0.45% hits; in the data active = activation above about 27%;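 also: cells stimulated with NPY near EC25 plus isoproterenol at EC100; 0% = vehicle plus submaximal agonist and 100% = vehicle plus saturating agonist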
NPY1 antag ctr – human NPY-Y1 antagonism in NPY-Y2 counter-screen; shares compounds with NPY-Y2 antag; cell-based NPY-Y1 antagonism counterscreen; inhibition, % at 3.6 µM; 710 compounds, 19% hits; in the data active = inhibition above about 20%;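 also: cells challenged with NPY then isoproterenol with cAMP sensed through a CNG channel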
NPY-Y2 ant conf – human NPY-Y2 antagonism, confirmation | shares compounds with NPY-Y2 antag | HEK293 NPY-Y2 CNG channel, membrane potential fluorescence | inhibition, % at 2.8 µM | 710 compounds, 32% hits;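 active = mean inhibition of triplicate wells above the hit cutoff set in the primary screen, cut at about 17% in these data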;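 also: 0% = DMSO with NPY challenge and 100% = BIIE0246 high control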
An asterisk follows results filed as active.

What do the screens show for `CCSc1nc2ccc(OC)cc2cc1C#N`?
NPY Y1 blocker: 7; NPY-Y2 antag: 21*; NPY-Y1 PAM-ag: -13; NPY2 pot ag: -3; NPY1 antag ctr: 13; NPY-Y2 ant conf: 20*

Results for C=CCNc1nc(N2CCCC2)nc2ccccc12 ?
NPY Y1 blocker: 11; NPY-Y2 antag: 20*; NPY-Y1 PAM-ag: -33; NPY2 pot ag: 4; NPY1 antag ctr: 19; NPY-Y2 ant conf: 19*

How did O=C(COC(=O)c1ccccc1O)NCCC1=CCCCC1 do in these assays?
NPY Y1 blocker: 8; NPY-Y1 PAM-ag: -34; NPY2 pot ag: -4

How did CCCCNC(=O)c1onc(CSc2ccccc2F)c1C(=O)O do in these assays?
NPY Y1 blocker: 16; NPY-Y2 antag: 37*; NPY-Y1 PAM-ag: -35; NPY2 pot ag: -21; NPY1 antag ctr: 20; NPY-Y2 ant conf: 18*

What do the screens show for `COC(=O)c1cc2occc2n1Cc1nc(-c2ccccc2Cl)oc1C`?
NPY Y1 blocker: 4; NPY-Y2 antag: 20*; NPY-Y1 PAM-ag: 4; NPY2 pot ag: -5; NPY1 antag ctr: 13; NPY-Y2 ant conf: 20*

Results for CCc1ccc(OCC(=O)N(C)C)c(Br)c1 ?
NPY Y1 blocker: 7; NPY-Y2 antag: 1; NPY-Y1 PAM-ag: -22; NPY2 pot ag: 8

What do the screens show for `Cc1ccc(N2C(=O)c3cccc([N+](=O)[O-])c3C2=O)cc1C`?
NPY Y1 blocker: -1; NPY-Y1 PAM-ag: 15; NPY2 pot ag: -8

Results for O=C(NC(N1CCOCC1)C(Cl)(Cl)Cl)c1ccc(Br)cc1 (stereo unspecified) ?
NPY Y1 blocker: -3; NPY-Y1 PAM-ag: 3; NPY2 pot ag: 2

How did O=[N+]([O-])c1ccc(-c2csc(Nc3ccccc3)[n+]2Cc2ccccc2)cc1 do in these assays?
NPY Y1 blocker: 11; NPY-Y2 antag: 19*; NPY-Y1 PAM-ag: -4; NPY2 pot ag: 12; NPY1 antag ctr: 11; NPY-Y2 ant conf: 9

How did Cc1ccc(CSc2nnc(-c3cccc(S(=O)(=O)N4CCOCC4)c3)n2CC(C)C)cc1 do in these assays?
NPY Y1 blocker: 7; NPY-Y2 antag: 18*; NPY-Y1 PAM-ag: -24; NPY2 pot ag: 3; NPY1 antag ctr: 10; NPY-Y2 ant conf: 6

What do the screens show for `OCCN(/C=N/c1nc(-c2ccc(Br)cc2)cs1)CCO`?
NPY Y1 blocker: 1; NPY-Y2 antag: -2; NPY-Y1 PAM-ag: 12; NPY2 pot ag: 3

What do the screens show for `Cc1[nH]c2ccccc2c1/C=N/NC(=O)c1cccc(S(=O)(=O)Nc2ccccc2Cl)c1`?
NPY Y1 blocker: -2; NPY-Y2 antag: 0; NPY-Y1 PAM-ag: -11; NPY2 pot ag: 12

What do the screens show for `Cc1ccc(-c2cc(C(=O)Nc3ccc4c(c3)OCCO4)c3ccccc3n2)cc1`?
NPY Y1 blocker: 18; NPY-Y2 antag: 27*; NPY-Y1 PAM-ag: -79; NPY2 pot ag: -81; NPY1 antag ctr: 18; NPY-Y2 ant conf: 39*

How did CCC(C)(C(=O)NC1CCCCC1)N(Cc1ccco1)C(=O)c1ccccn1 (stereo unspecified) do in these assays?
NPY Y1 blocker: 14; NPY-Y2 antag: 17*; NPY-Y1 PAM-ag: -20; NPY2 pot ag: -19; NPY1 antag ctr: 12; NPY-Y2 ant conf: 9

How did Cc1ccc(C(C(=O)NC2CCCCC2)N(Cc2cccnc2)C(=O)C2COc3ccccc3O2)o1 (stereo unspecified) do in these assays?
NPY Y1 blocker: 7; NPY-Y2 antag: 25*; NPY-Y1 PAM-ag: 8; NPY2 pot ag: 2; NPY1 antag ctr: 3; NPY-Y2 ant conf: 8

Results for O=C(c1ccccc1)c1ccc(OCC(O)CN2CCN(Cc3ccccc3)CC2)cc1 (stereo unspecified) ?
NPY Y1 blocker: 3; NPY-Y2 antag: 4; NPY-Y1 PAM-ag: -49; NPY2 pot ag: -7

Results for O=C(Nc1ccc(OCC(=O)N2CCOCC2)cc1)Nc1cccc2ccccc12 ?
NPY Y1 blocker: 0; NPY-Y1 PAM-ag: 9; NPY2 pot ag: 5

Results for CC/C(=C\C1CCCCC1)C(NP(=O)(c1ccccc1)c1ccccc1)c1ccccc1 (stereo unspecified) ?
NPY Y1 blocker: 18; NPY-Y2 antag: 23*; NPY-Y1 PAM-ag: -20; NPY2 pot ag: 0; NPY1 antag ctr: 38*; NPY-Y2 ant conf: 34*

How did CCC(C)N(C(=O)Cn1nnc2ccccc21)C(C(=O)Nc1ccc(F)cc1)c1cccc(OC)c1 (stereo unspecified) do in these assays?
NPY Y1 blocker: 16; NPY-Y2 antag: 18*; NPY-Y1 PAM-ag: -37; NPY2 pot ag: -64; NPY1 antag ctr: 11; NPY-Y2 ant conf: 11

Results for CCCCNC(=O)c1onc(CSc2cccc(C)c2)c1C(=O)O ?
NPY Y1 blocker: 20; NPY-Y2 antag: 21*; NPY-Y1 PAM-ag: -43; NPY2 pot ag: -32; NPY1 antag ctr: 18; NPY-Y2 ant conf: 12

How did CCOc1ccc(N2CC(C(=O)Nc3cc(C)on3)CC2=O)cc1 (stereo unspecified) do in these assays?
NPY Y1 blocker: 1; NPY-Y2 antag: 4; NPY-Y1 PAM-ag: -16; NPY2 pot ag: -1

Results for Cc1cccc(NC(=O)CSc2nc3ccccc3o2)c1 ?
NPY Y1 blocker: 11; NPY-Y2 antag: 22*; NPY-Y1 PAM-ag: -28; NPY2 pot ag: -12; NPY1 antag ctr: 8; NPY-Y2 ant conf: 8

How did Cc1cc(C[n+]2ncsc2N)c2ncccc2c1 do in these assays?
NPY-Y1 PAM-ag: -23; NPY2 pot ag: -36

What do the screens show for `Cc1cccc(NC(=O)C(c2cccc([N+](=O)[O-])c2)N2CCCCC2)c1` (stereo unspecified)?
NPY Y1 blocker: 15; NPY-Y2 antag: 17*; NPY-Y1 PAM-ag: -12; NPY2 pot ag: -10; NPY1 antag ctr: 16; NPY-Y2 ant conf: 6

What do the screens show for `CCOC(=O)Cn1c(=O)oc2cc(S(=O)(=O)NCc3ccccn3)ccc21`?
NPY Y1 blocker: 0; NPY-Y2 antag: 1; NPY-Y1 PAM-ag: 0; NPY2 pot ag: 3

What do the screens show for `S=C(NCCc1ccccc1)N/N=C/c1cccc(Cl)c1Cl`?
NPY Y1 blocker: 18; NPY-Y2 antag: 26*; NPY-Y1 PAM-ag: -66; NPY2 pot ag: -10; NPY1 antag ctr: 31*; NPY-Y2 ant conf: 50*

Results for Cc1cc(C)c2cc(CN(CCO)C(=O)NC3CCCCC3)c(=O)[nH]c2c1 ?
NPY-Y1 PAM-ag: 10; NPY2 pot ag: 5

How did Clc1ccc(-c2nnn(Cc3nc4ccccc4s3)n2)cc1 do in these assays?
NPY Y1 blocker: 11; NPY-Y2 antag: 18*; NPY-Y1 PAM-ag: -38; NPY2 pot ag: -22; NPY1 antag ctr: 20; NPY-Y2 ant conf: 24*

What do the screens show for `O=C(NC1CC1)c1cc(-c2ccccn2)nc2ccccc12`?
NPY Y1 blocker: -1; NPY-Y2 antag: 3; NPY-Y1 PAM-ag: -7; NPY2 pot ag: -10

Results for CCNc1nc(NC(C)C)nc(SCCOC(=O)c2ccccc2)n1 ?
NPY Y1 blocker: -3; NPY-Y2 antag: 2; NPY-Y1 PAM-ag: -12; NPY2 pot ag: -10

Source: PubChem BioAssay
